Our source for the SUV values is ChEMBL document CHEMBL1154674, “Synthesis and evaluation of three 18F-labeled aminophenylbenzothiazoles as amyloid imaging agents” (J Med Chem, 2009).

Holding throughout (format): ADME, organism-based, Macaca mulatta
Series [1] can be described thus: Drug level in normal rhesus monkey pons assessed as standard uptake value at 81.2 MBq, iv after 22.5 mins by microPET. The following applies: in vivo, 0.375 h.
The nature of series [2]: Drug level in normal rhesus monkey parietal cortex assessed as standard uptake value at 81.2 MBq, iv after 3.5 mins by microPET. The following applies: in vivo.
Series [3] is described as follows: Drug level in normal rhesus monkey thalamus assessed as standard uptake value at 81.2 MBq, iv after 0.5 mins by microPET. As to conditions: in vivo.
Series [4] in a line: Drug level in normal rhesus monkey thalamus assessed as standard uptake value at 81.2 MBq, iv after 8 mins by microPET. As to conditions: in vivo.
Series [5] in a line: Drug level in normal rhesus monkey thalamus assessed as standard uptake value at 81.2 MBq, iv after 27.5 mins by microPET. The following applies: in vivo.
Series [6] is described as follows: Drug level in normal rhesus monkey frontal cortex assessed as standard uptake value at 81.2 MBq, iv after 42.5 mins by microPET. The following applies: in vivo.
Series [7] in a line: Drug level in normal rhesus monkey cerebellum assessed as standard uptake value at 81.2 MBq, iv after 17.5 mins by microPET. As to conditions: in vivo. The procedure, abridged: (§1)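 One normal rhesus monkey, each tracer given iv via the vena saphena (81.2, 96.3 or 109.4 MBq), with 1 day between tracer injections. Dynamic brain μPET over 180 min used frames of 5 × 60 s, 5 × 120 s, 9 × 300 s and 12 × 600 s. Images were reconstructed by filtered back projection with a RAMP filter. Regional time-activity curves were expressed as SUV.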

Series [8] is described as follows: Drug level in normal rhesus monkey frontal cortex assessed as standard uptake value at 81.2 MBq, iv after 3.5 mins by microPET. As to conditions: in vivo.
A short description of series [9]: Drug level in normal rhesus monkey frontal cortex assessed as standard uptake value at 81.2 MBq, iv after 14 mins by microPET. The following applies: in vivo.
A short description of series [10]: Drug level in normal rhesus monkey thalamus assessed as standard uptake value at 96.3 MBq, iv after 4.5 mins by microPET. As to conditions: in vivo, 0.075 h.
Series [11] in a line: Drug level in normal rhesus monkey pons assessed as standard uptake value at 96.3 MBq, iv after 47.5 mins by microPET. As to conditions: in vivo.
A short description of series [12]: Drug level in normal rhesus monkey pons assessed as standard uptake value at 96.3 MBq, iv after 125 mins by microPET. The following applies: in vivo.
Series [13] is described as follows: Drug level in normal rhesus monkey cerebellum assessed as standard uptake value at 96.3 MBq, iv after 47.5 mins by microPET. The following applies: in vivo. In outline:
as §1

The nature of series [14]: Drug level in normal rhesus monkey cerebellum assessed as standard uptake value at 96.3 MBq, iv after 52.5 mins by microPET. As to conditions: in vivo, 0.875 h. In outline:
as §1

The nature of series [15]: Drug level in normal rhesus monkey frontal cortex assessed as standard uptake value at 96.3 MBq, iv after 2.5 mins by microPET. The following applies: in vivo.
Series [16] is described as follows: Drug level in normal rhesus monkey frontal cortex assessed as standard uptake value at 96.3 MBq, iv after 14 mins by microPET. The following applies: in vivo.
Series [17] is described as follows: Drug level in normal rhesus monkey pons assessed as standard uptake value at 109.4 MBq, iv after 12.5 mins by microPET. The following applies: in vivo.
Series [18] is described as follows: Drug level in normal rhesus monkey parietal cortex assessed as standard uptake value at 109.4 MBq, iv after 0.625 mins by microPET. As to conditions: in vivo, 38 s.
Series [19] is described as follows: Drug level in normal rhesus monkey cerebellum assessed as standard uptake value at 109.4 MBq, iv after 129 mins by microPET. The following applies: in vivo, 2.15 h.
Series [20] is described as follows: Drug level in normal rhesus monkey frontal cortex assessed as standard uptake value at 109.4 MBq, iv after 3.5 mins by microPET. The following applies: in vivo. The procedure, abridged:
as §1

The nature of series [21]: Drug level in normal rhesus monkey frontal cortex assessed as standard uptake value at 109.4 MBq, iv after 6.5 mins by microPET. The following applies: in vivo.
The nature of series [22]: Drug level in normal rhesus monkey white matter assessed as standard uptake value at 109.4 MBq, iv after 87 mins by microPET. The following applies: in vivo, 1.45 h.
A short description of series [23]: Drug level in normal rhesus monkey thalamus assessed as standard uptake value at 109.4 MBq, iv after 0.875 mins by microPET. The following applies: in vivo, 52 s.
Series [24] in a line: Drug level in normal rhesus monkey thalamus assessed as standard uptake value at 109.4 MBq, iv after 37.5 mins by microPET. The following applies: in vivo, 0.625 h.
The nature of series [25]: Drug level in normal rhesus monkey parietal cortex assessed as standard uptake value at 109.4 MBq, iv after 6.5 mins by microPET. As to conditions: in vivo.
The nature of series [26]: Drug level in normal rhesus monkey cerebellum assessed as standard uptake value at 152.9 MBq, iv after 3.5 mins by microPET. The following applies: in vivo. The procedure, abridged:
(§2)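 One normal rhesus monkey received each tracer via the vena saphena, with 1 day between injections. Dynamic μPET ran 180 min for 18F tracers (5×60 s, 5×120 s, 9×300 s, 12×600 s) and 90 min for the 11C tracer (5×60 s, 5×120 s, 9×300 s, 3×600 s). Filtered back-projection reconstruction (RAMP filter) was used. Time-activity curves were drawn to give regional SUV.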

Series [27] in a line: Drug level in normal rhesus monkey frontal cortex assessed as standard uptake value at 152.9 MBq, iv after 2.5 mins by microPET. The following applies: in vivo. In outline: (§3)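 Single normal rhesus monkey; tracer given iv via the vena saphena, 1 day apart from the other tracer injections. Dynamic μPET ran 90 min (5×60 s, 5×120 s, 9×300 s, 3×600 s). Images were reconstructed by filtered back projection with a RAMP filter. Regional time-activity curves were expressed as SUV.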

Series [28] in a line: Drug level in normal rhesus monkey frontal cortex assessed as standard uptake value at 152.9 MBq, iv after 4.5 mins by microPET. The following applies: in vivo, 0.075 h. The procedure, abridged:
as §3

Series [29] is described as follows: Drug level in normal rhesus monkey frontal cortex assessed as standard uptake value at 152.9 MBq, iv after 6 mins by microPET. The following applies: in vivo, 0.1 h. In outline: as §3
The nature of series [30]: Drug level in normal rhesus monkey frontal cortex assessed as standard uptake value at 152.9 MBq, iv after 42.5 mins by microPET. The following applies: in vivo. In outline: as §3
Series [31] in a line: Drug level in normal rhesus monkey white matter assessed as standard uptake value at 152.9 MBq, iv after 4.5 mins by microPET. As to conditions: in vivo, 0.075 h.
Series [32] in a line: Drug level in normal rhesus monkey white matter assessed as standard uptake value at 152.9 MBq, iv after 6 mins by microPET. As to conditions: in vivo, 0.1 h.
Series [33] can be described thus: Drug level in normal rhesus monkey white matter assessed as standard uptake value at 152.9 MBq, iv after 14 mins by microPET. As to conditions: in vivo.
Series [34] can be described thus: Drug level in normal rhesus monkey cerebellum assessed as standard uptake value at 152.9 MBq, iv after 0.5 mins by microPET. The following applies: in vivo. The procedure, abridged: as §2
A short description of series [35]: Drug level in normal rhesus monkey pons assessed as standard uptake value at 152.9 MBq, iv after 12 mins by microPET. As to conditions: in vivo, 0.2 h.
The nature of series [36]: Drug level in normal rhesus monkey pons assessed as standard uptake value at 152.9 MBq, iv after 14 mins by microPET. The following applies: in vivo.
The nature of series [37]: Drug level in normal rhesus monkey parietal cortex assessed as standard uptake value at 152.9 MBq, iv after 12 mins by microPET. The following applies: in vivo, 0.2 h.
Series [38] can be described thus: Drug level in normal rhesus monkey parietal cortex assessed as standard uptake value at 152.9 MBq, iv after 22.5 mins by microPET. As to conditions: in vivo, 0.375 h.

`CNc1ccc2nc(-c3ccc([18F])cc3)sc2c1`: the SUV in series [1] was 5.688; in [2] it was 4.897; in series [3], 0.855; in [4] it was 4.734; in series [5], 5.4; in series [6], 5.476. The SUV in [7] was determined as 2.753; in [8], 5.355; in series [9], 6.096.
In the case of `CN(C)c1ccc2nc(-c3ccc([18F])cc3)sc2c1`, the SUV came to 1.93 in series [10]; 1.84 in [11]; 1.88 in [12]; 1.23 in series [13]; 1.25 in series [14]; 1.8 in series [15]. The SUV in [16] worked out at 2.19.
As to `Nc1ccc2nc(-c3ccc([18F])cc3)sc2c1`, the SUV in series [17] was 4.65; in series [18], 1.52; in series [19], 2.36; in series [20] it was 4.99; in series [21], 5.35; in series [22], 3.65. The SUV was 2.43 in series [23], 5.66 in series [24] and 5.31 in [25].
On to `[11CH3]Nc1ccc(-c2nc3ccc(O)cc3s2)cc1` [PITTSBURGH COMPOUND B], for which the SUV in series [26] came out at 2.17; in series [27], 1.133; in [28] it was 2.11; in series [29] it was 2.184; in series [30], 0.84; in series [31], 1.334. In addition, the SUV in series [32] turned out to be 1.364; in series [33] it was 1.428; in series [34] it was 0.053; in series [35], 2.117; in series [36], 2.04; in [37], 2.062. Besides, the SUV in series [38] is recorded as 1.453.
